Laboratory results from ChEMBL document CHEMBL5329183, “Naphthylthiazoles: a class of broad-spectrum antifungals” (RSC Med Chem, 2023).
Values after ≈ are worked out from the molar mass of the structure shown. Active and inactive are the calls of the source. The rule behind the calls is not given here.

Tests used:
[1] = Antifungal activity against Cryptococcus gattii NR 43214 assessed as inhibition of fungal growth incubated for 48 hrs by broth microdilution method; type: functional, Cryptococcus gattii VGI
Summary of the method: (§1)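 Broth microdilution per CLSI guidelines against clinical isolates, incubated at 35 °C for 24 h (Candida, Aspergillus) or 48 h (Cryptococcus). MIC was the lowest concentration giving 50% growth inhibition.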

[Candida] auris [2] = Antifungal activity against Candida auris 381 assessed as inhibition of fungal growth incubated for 24 hrs by broth microdilution method; type: functional; conditions: Candidozyma auris
Summary of the method: (§2)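 Clinical isolate; CLSI broth microdilution over a range of concentrations (media listed: RPMI 1640, MOPS, YPD). MIC taken as lowest concentration giving 50% growth inhibition after 24 h at 35 °C.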

Lactobacillus gasseri = assay: Antibacterial activity against Lactobacillus gasseri HM400 assessed as inhibition of bacterial growth; type: toxicity, organism-based
[3] = Antifungal activity against Cryptococcus gattii NR 43210 assessed as inhibition of fungal growth incubated for 48 hrs by broth microdilution method; type: functional, Cryptococcus gattii VGI; summary of the method: as §1
Candida albicans [4] = assay: Antifungal activity against Candida albicans ATCC 10231 assessed as inhibition of fungal growth incubated for 24 hrs by broth microdilution method; type: functional; summary of the method: as §1
[5] = Antifungal activity against Cryptococcus gattii NR 43213 assessed as inhibition of fungal growth incubated for 48 hrs by broth microdilution method; type: functional, Cryptococcus gattii VGI; summary of the method: as §1
Cryptococcus neoformans [6] = assay: Antifungal activity against Cryptococcus neoformans NR 48770 assessed as inhibition of fungal growth incubated for 48 hrs by broth microdilution method; type: functional
Summary of the method: (§3)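 Clinical isolate; CLSI broth microdilution over a range of concentrations (media listed: RPMI 1640, MOPS, YPD). MIC read as lowest concentration inhibiting growth by 50% after 48 h incubation at 35 °C.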

Candida albicans [7] = assay: Antifungal activity against Candida albicans NR 29448 assessed as inhibition of fungal growth incubated for 24 hrs by broth microdilution method; type: functional; summary of the method: as §2
Candida parapsilosis [8] = assay: Antifungal activity against Candida parapsilosis CAB 502638 assessed as inhibition of fungal growth incubated for 24 hrs by broth microdilution method; type: functional; conditions: Lodderomyces parapsilosis; summary of the method: as §1
Nakaseomyces glabratus [9] = assay: Antifungal activity against Candida glabrata ATCC 66032 assessed as inhibition of fungal growth incubated for 24 hrs by broth microdilution method; type: functional; summary of the method: as §2
[10] = Cytotoxicity against African green monkey Vero cells assessed as inhibition of cell viability incubated for 2 hrs by MTS assay; type: toxicity, cell-based; conditions: chlorocebus sabaeus
Summary of the method: (§4)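 Vero cells were grown in MEM with 10% FBS, 1 mM sodium pyruvate and penicillin–streptomycin, then exposed to compounds for 2 h at 37 °C, 5% CO2, in triplicate. MTS was added for 3 h and OD490 read. Viability was expressed as % of DMSO-matched controls (mean ± SD).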

Pichia kudriavzevii [11] = assay: Antifungal activity against Candida krusei CAB 396420 assessed as inhibition of fungal growth incubated for 24 hrs by broth microdilution method; type: functional; summary of the method: as §1
[12] = Antibacterial activity against Lactobacillus crispatus HM370 assessed as inhibition of bacterial growth; type: toxicity
[Candida] auris [13] = Antifungal activity against Candida auris 382 assessed as inhibition of fungal growth incubated for 24 hrs by broth microdilution method; type: functional; conditions: Candidozyma auris; summary of the method: as §2
[14] = Antibacterial activity against Lactobacillus casei HM334 assessed as inhibition of bacterial growth; type: toxicity; conditions: lacticaseibacillus casei
Cryptococcus neoformans [15] = assay: Antifungal activity against Cryptococcus neoformans NR 41300 assessed as inhibition of fungal growth incubated for 48 hrs by broth microdilution method; type: functional; summary of the method: as §3
Candida albicans [16] = assay: Antifungal activity against wild type Candida albicans SC5314 assessed as inhibition of fungal growth; type: functional
Cryptococcus neoformans [17] = assay: Antifungal activity against Cryptococcus neoformans NR 41298 assessed as inhibition of fungal growth incubated for 48 hrs by broth microdilution method; type: functional; summary of the method: as §3
Nakaseomyces glabratus [18] = assay: Antifungal activity against Candida glabrata ATCC MYA2950 assessed as inhibition of fungal growth incubated for 24 hrs by broth microdilution method; type: functional; summary of the method: as §2
Candida parapsilosis [19] = assay: Antifungal activity against Candida parapsilosis ATCC 22019 assessed as inhibition of fungal growth incubated for 24 hrs by broth microdilution method; type: functional; conditions: Lodderomyces parapsilosis; summary of the method: as §2
Pichia kudriavzevii [20] = assay: Antifungal activity against Candida krusei ATCC 34135 assessed as inhibition of fungal growth incubated for 24 hrs by broth microdilution method; type: functional; summary of the method: as §1
Vero = assay: Cytotoxicity against African green monkey Vero cells assessed as inhibition of cell viability at 16 ug/ml incubated for 2 hrs by MTS assay; type: toxicity, cell-based; conditions: chlorocebus sabaeus, dose 16 µg/ml
[21] = Antifungal activity against Cryptococcus gattii NR 43216 assessed as inhibition of fungal growth incubated for 48 hrs by broth microdilution method; type: functional, Cryptococcus gattii VGI; summary of the method: as §1
Cryptococcus neoformans [22] = assay: Antifungal activity against Cryptococcus neoformans NR 48767 assessed as inhibition of fungal growth incubated for 48 hrs by broth microdilution method; type: functional; summary of the method: as §3
[Candida] auris [23] = Antifungal activity against Candida auris 383 assessed as inhibition of fungal growth incubated for 24 hrs by broth microdilution method; type: functional; conditions: Candidozyma auris; summary of the method: as §2
[24] = Antifungal activity against Cryptococcus gattii NR 43209 assessed as inhibition of fungal growth incubated for 48 hrs by broth microdilution method; type: functional, Cryptococcus gattii VGI; summary of the method: as §1
Cryptococcus neoformans [25] = assay: Antifungal activity against Cryptococcus neoformans NR 48771 assessed as inhibition of fungal growth incubated for 48 hrs by broth microdilution method; type: functional; summary of the method: as §3
Cryptococcus neoformans [26] = assay: Antifungal activity against Cryptococcus neoformans NR 41299 assessed as inhibition of fungal growth incubated for 48 hrs by broth microdilution method; type: functional; summary of the method: as §3
Cryptococcus neoformans [27] = assay: Antifungal activity against Cryptococcus neoformans NR 48773 assessed as inhibition of fungal growth incubated for 48 hrs by broth microdilution method; type: functional; summary of the method: as §3
[28] = Cytotoxicity against African green monkey Vero cells assessed as cell viability at 8 ug/ml incubated for 2 hrs by MTS assay; type: toxicity, cell-based; conditions: chlorocebus sabaeus, at 8 µg/mL, read-out: Activity; summary of the method: as §4
Cryptococcus neoformans [29] = assay: Antibiofilm activity against Cryptococcus neoformans NR 41300 assessed as inhibition of biofilm formation at 0.5xMIC measured after 48 hrs by crystal violet staining based analysis; type: functional
Summary of the method: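 Overnight C. neoformans was washed twice in PBS and adjusted to 105 cells per mL in RPMI. Cells were exposed to compound at 0.5 × MIC for 48 h at 35 °C. Biofilm was rinsed, dried, stained with 0.1% crystal violet, and the dye extracted with glacial acetic acid; OD595 readout.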

Cryptococcus neoformans [30] = assay: Anti-cryptococcal activity against Cryptococcus neoformans NR 41300 infected in mouse J774 cells assessed as log reduction of intracellular fungal colony forming unit at 4 ug/ml measured after 24 hrs; type: functional; conditions: dose 4 µg/ml
Summary of the method: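 C. neoformans NR-41300 was grown 48 h in YPD, washed, and used to infect J774 macrophages at MOI ~100:1 for 1 h, followed by PBS washes. Compounds at 4 μg mL−1 (triplicate) were applied for 22 h at 37 °C, 5% CO2. Extracellular yeast were killed with amphotericin B 1 μg mL−1 for 1 h. Cells were lysed in 0.1% Triton X-100 and plated on YPD agar for 48 h at 37 °C; readout log10 CFU mL−1.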

Row | Structure (SMILES) | MIC [1] [µg/mL] | MIC ([Candida] auris [2]) [µg/mL] | MIC (Lactobacillus gasseri) [µg/mL] | MIC [3] [µg/mL] | MIC (Candida albicans [4]) [µg/mL] | MIC [5] [µg/mL] | MIC (Cryptococcus neoformans [6]) [µg/mL] | MIC (Candida albicans [7]) [µg/mL] | MIC (Candida parapsilosis [8]) [µg/mL] | MIC (Nakaseomyces glabratus [9]) [µg/mL] | MIC (Pichia kudriavzevii [11]) [µg/mL] | MIC [12] [µg/mL] | MIC ([Candida] auris [13]) [µg/mL] | MIC [14] [µg/mL] | MIC (Cryptococcus neoformans [15]) [µg/mL] | MIC (Candida albicans [16]) [µg/mL] | MIC (Cryptococcus neoformans [17]) [µg/mL] | MIC (Nakaseomyces glabratus [18]) [µg/mL] | MIC (Candida parapsilosis [19]) [µg/mL] | MIC (Pichia kudriavzevii [20]) [µg/mL] | also measured
1 | C[C@@H]1[C@H](O)[C@@H](C)/C=C/C=C/C=C/C=C/C=C/C=C/C=C/[C@H](O[C@@H]2O[C@H](C)[C@@H](O)[C@H](N)[C@@H]2O)C[C@@H]2O[C@](O)(C[C@@H](O)C[C@@H](O)[C@H](O)CC[C@@H](O)C[C@@H](O)CC(=O)O[C@H]1C)C[C@H](O)[C@H]2C(=O)O [AMPHOTERICIN B] | 1 (≈ 1.08 µM) | 0.5 (≈ 0.541 µM) | > 128 | 1 (≈ 1.08 µM) | 1 (≈ 1.08 µM) | 1 (≈ 1.08 µM) | 1 (≈ 1.08 µM) | 1 (≈ 1.08 µM) | 0.5 (≈ 0.541 µM) | 2 (≈ 2.16 µM) | 2 (≈ 2.16 µM) | > 128 | 1 (≈ 1.08 µM) | > 128 | 1 (≈ 1.08 µM) | 1 (≈ 1.08 µM) | 1 (≈ 1.08 µM) | 1 (≈ 1.08 µM) | 0.5 (≈ 0.541 µM) | 2 (≈ 2.16 µM) | CC50 at 2 h [10]: ~8 µg/mL (≈ 8.66 µM); Activity (Vero): Toxic; MIC [21]: 1 µg/mL (≈ 1.08 µM); MIC (Cryptococcus neoformans [22]): 1 µg/mL (≈ 1.08 µM); MIC ([Candida] auris [23]): 1 µg/mL (≈ 1.08 µM); MIC [24]: 1 µg/mL (≈ 1.08 µM); MIC (Cryptococcus neoformans [25]): 1 µg/mL (≈ 1.08 µM); MIC (Cryptococcus neoformans [26]): 1 µg/mL (≈ 1.08 µM); MIC (Cryptococcus neoformans [27]): 1 µg/mL (≈ 1.08 µM); viability at 2 h, 8 ug/ml [28]: 58%
2 | OC(Cn1cncn1)(Cn1cncn1)c1ccc(F)cc1F [FLUCONAZOLE] | 1 (≈ 3.27 µM) | 2 (≈ 6.53 µM) | > 128 | 4 (≈ 13.1 µM) | 1 (≈ 3.27 µM) | 2 (≈ 6.53 µM) | 2 (≈ 6.53 µM) | > 128 | 0.5 (≈ 1.63 µM) | 8 (≈ 26.1 µM) | 16 (≈ 52.2 µM) | > 128 | 64 (≈ 209 µM) | > 128 | 1 (≈ 3.27 µM) | 0.5 (≈ 1.63 µM) | 2 (≈ 6.53 µM) | 16 (≈ 52.2 µM) | 1 (≈ 3.27 µM) | 16 (≈ 52.2 µM) | Activity (Cryptococcus neoformans [29]): Active; Activity (Cryptococcus neoformans [30]): 0.25 log10CFU/ml; MIC [21]: 2 µg/mL (≈ 6.53 µM); MIC (Cryptococcus neoformans [22]): 1 µg/mL (≈ 3.27 µM); MIC ([Candida] auris [23]): 64 µg/mL (≈ 209 µM); MIC [24]: 4 µg/mL (≈ 13.1 µM); MIC (Cryptococcus neoformans [25]): 2 µg/mL (≈ 6.53 µM); MIC (Cryptococcus neoformans [26]): 1 µg/mL (≈ 3.27 µM); MIC (Cryptococcus neoformans [27]): 2 µg/mL (≈ 6.53 µM)
